NPY-Y2 antag: blocks the human neuropeptide Y Y2 receptor | NPY-Y2 expressing cells, antagonist mode | P49146 | inhibition, % at 2.7 µM | 140,000 tested, 0.99% active | AID 793; in the data active = inhibition above about 17%;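 also: 0% = vehicle with agonist challenge and 100% = reference antagonist with challenge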
Target sequence (P49146 whole entry, looked up): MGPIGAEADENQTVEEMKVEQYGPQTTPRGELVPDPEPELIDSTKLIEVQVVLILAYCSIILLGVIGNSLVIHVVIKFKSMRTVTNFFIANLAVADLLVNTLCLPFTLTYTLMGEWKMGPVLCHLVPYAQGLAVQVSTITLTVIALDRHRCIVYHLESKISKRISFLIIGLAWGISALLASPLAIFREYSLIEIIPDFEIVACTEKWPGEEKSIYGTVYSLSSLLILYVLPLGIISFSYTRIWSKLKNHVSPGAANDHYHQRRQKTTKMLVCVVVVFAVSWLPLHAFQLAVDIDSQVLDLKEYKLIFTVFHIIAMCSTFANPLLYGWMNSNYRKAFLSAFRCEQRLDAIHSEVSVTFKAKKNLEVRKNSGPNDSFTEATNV
NPY-Y1 antag: antagonists of human neuropeptide Y receptor Y1; HEK293-CNG Y1 cells, membrane potential fluorescence; NPY at EC95, then isoproterenol; 200,000 tested, 1% active; inhibition, % at 3.6 µM; P25929;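 active = inhibition above the campaign mean inhibition of all tested compounds plus 3 SD, cut at about 20% in these data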;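 also: 0% = DMSO wells given NPY plus isoproterenol and 100% = isoproterenol alone without NPY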
Target sequence (P25929 whole entry, looked up): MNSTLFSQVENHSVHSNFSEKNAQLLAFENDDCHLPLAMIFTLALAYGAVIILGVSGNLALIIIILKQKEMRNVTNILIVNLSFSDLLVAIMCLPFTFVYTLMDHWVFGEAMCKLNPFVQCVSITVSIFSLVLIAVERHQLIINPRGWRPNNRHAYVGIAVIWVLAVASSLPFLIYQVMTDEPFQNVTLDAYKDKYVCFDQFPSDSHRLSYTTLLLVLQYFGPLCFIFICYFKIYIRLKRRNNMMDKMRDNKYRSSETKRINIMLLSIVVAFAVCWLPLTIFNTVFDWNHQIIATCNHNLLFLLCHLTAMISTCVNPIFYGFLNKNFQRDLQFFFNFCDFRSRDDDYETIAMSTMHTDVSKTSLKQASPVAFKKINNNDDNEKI
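System: HEK293 cells with Y1 receptor plus CNG channel / Probe or stimulus: NPY 25 nM then isoproterenol 1 µM plus Ro 20-1724 25 µM / Compound: one concentration, 3.6 µM, in 0.4% DMSO / Schedule: compound incubation 1 h at room temperature, readout 45 min post-stimulation / Measured by: membrane potential fluorescence / Read-out: % inhibition of NPY effect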
NPY2 pot ag: human NPY-Y2 potentiation or agonism, primary screen | P49146 | cells expressing NPY-Y2, potentiator/agonist read-out | activation, % at 3.6 µM | 220,000 tested, 0.45% active; in the data active = activation above about 27%;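 also: cells stimulated with NPY near EC25 plus isoproterenol at EC100; 0% = vehicle plus submaximal agonist and 100% = vehicle plus saturating agonist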
NPY1 pot ag: human NPY-Y1 potentiation or agonism, primary screen; P25929; NPY-Y1 expressing cells, potentiator/agonist activation; activation, % at 3.6 µM; 220,000 tested, 0.37% active; AID 1304; in the data active = activation above about 33%, passing the limit was not always enough;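 also: cells stimulated with NPY at EC10 then isoproterenol at EC100; 0% = low agonist plus stimulus and 100% = saturating agonist plus stimulus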
NPY1 antag ctr: counter-screen for NPY-Y2 antagonists: human NPY-Y1 antagonism | cell-based NPY-Y1 antagonism counterscreen | AID 1256 | 710 tested, 19% active | shares compounds with NPY-Y2 antag | inhibition, % at 3.6 µM;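 also: cells challenged with NPY then isoproterenol with cAMP sensed through a CNG channel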
NPY2 antag conf: human NPY-Y2 antagonism, confirmation. shares compounds with NPY-Y2 antag. HEK293 NPY-Y2 CNG channel, membrane potential fluorescence. inhibition, % at 2.8 µM. 710 tested, 32% active. AID 1257;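 active = mean inhibition of triplicate wells above the hit cutoff set in the primary screen, cut at about 17% in these data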;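 also: 0% = DMSO with NPY challenge and 100% = BIIE0246 high control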
NPY1 antag conf: human NPY-Y1 antagonism, confirmation; HEK293-CNG NPY-Y1, membrane potential fluorescence, cAMP; NPY challenge against isoproterenol-raised cAMP; inhibition, % at 3.6 µM; AID 1254; 1,200 tested, 21% active; shares compounds with NPY-Y1 antag;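 also: 0% = vehicle with agonist plus stimulus and 100% = stimulus alone without agonist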
NPY-Y2 antag ct: antagonizes human NPY-Y2, counter-screen to NPY-Y1 antagonists; shares compounds with NPY-Y1 antag; HEK293 NPY-Y2 CNG membrane potential fluorescence, antagonism; cells given NPY, then isoproterenol; inhibition, % at 3.6 µM; 1,200 tested, 28% active; AID 1255; in the data active = inhibition above about 17%;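 also: 0% = DMSO with agonist challenge and 100% = reference antagonist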
NPY-Y2 pot conf: human NPY-Y2 potentiation or agonism, confirmation. cell-based NPY-Y2 potentiator/agonist assay. activation, % at 3.6 µM. 450 tested, 20% active. AID 1539. shares compounds with NPY2 pot ag; in the data active = activation above about 33%
NPY-Y1 counter: potentiates or activates NPY-Y1, counter-screen for NPY-Y2 hits; activation, % at 3.6 µM; shares compounds with NPY2 pot ag; Y1 HEK293-CNG cells, membrane potential fluorescence; AID 1651; 450 tested, 20% active; in the data active = activation above about 45%;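 also: cells stimulated with submaximal NPY then isoproterenol with phosphodiesterase inhibitor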
NPY-Y1 ag 2: activates human NPY-Y1, counter-screen for NPY-Y2 potentiators; HEK293 Y1-CNGC, membrane potential fluorescence, agonism; shares compounds with NPY2 pot ag; activation, % at 3.6 µM; AID 1702; 450 tested, 37% active;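 active = activation above the mean of DMSO-only control wells plus 3 SD, cut at about 18% in these data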;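 also: cells stimulated with 1 µM isoproterenol plus the PDE inhibitor Ro 20-1724; 0% = isoproterenol with DMSO and no NPY and 100% = 40 nM NPY; Y1 agonists lower the membrane potential dye signal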
CNGC inh: cyclic nucleotide gated channel inhibition as counter-screen. shares compounds with NPY2 pot ag. HEK293-CNG parental, isoproterenol cAMP, membrane potential fluorescence. inhibition, % at 3.6 µM. 450 tested, 32% active;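 active = inhibition above the control-well mean plus 3 SD of those wells, cut at about 22% in these data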;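 also: 0% = DMSO with isoproterenol and 100% = DMSO without isoproterenol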
NPY-Y2 ag 2: NPY-Y2 agonism, counter-screen for Y2 potentiators | shares compounds with NPY2 pot ag | HEK293 Y2/CNGC cells, membrane potential fluorescence, agonist mode | activation, % at 3.6 µM | 450 tested, 56% active | AID 1710;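 active = activation above the mean of solvent-only control wells plus 3 SD, cut at about 10% in these data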;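 also: cells stimulated by isoproterenol with no NPY added so direct agonism is tested; 0% = DMSO with isoproterenol alone and 100% = NPY at EC100 plus isoproterenol; agonism lowers probe fluorescence through less cAMP and CNG channel opening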
Numbers without * were called inactive; . = not tested or not shown; + = active, no number. An excerpt weighted towards active compounds, which were near 1.8% of everything screened. Rule as the data show it, unless noted: active = inhibition above about 20%; inactive = the rest.

SMILES	NPY-Y2 antag	NPY-Y1 antag	NPY2 pot ag	NPY1 pot ag	others
CCOc1cc(C2NCc3ccccc3-n3cccc32)ccc1O (stereo not drawn)	8	22*	0	-16	NPY1 antag conf=8;NPY-Y2 antag ct=6
OC(COCc1ccc(Cl)cc1)CN1CC=C(c2ccccc2)CC1 (stereo not drawn)	19*	9	-9	-19	NPY1 antag ctr=8;NPY2 antag conf=11
CCN(CC)P(c1n(C)cc[n+]1C)N(CC)CC	.	2	-8	4
C[C@@H]1O[C@@H](O[C@H]2C[C@@H](O)[C@]3(CO)[C@H]4[C@H](O)C[C@]5(C)[C@@H](C6COC(=O)C6)CC[C@]5(O)[C@@H]4CC[C@]3(O)C2)[C@H](O)[C@H](O)[C@H]1O (stereo partly drawn)	24*	46*	-35	-93
CCC[N+]12CCC(CC1)C(=C(c1ccccc1)c1ccccc1)C2	3	12	2	10
CCN(CC)CCCNC(=O)c1c(O)c2ccccc2n(Cc2ccccc2)c1=O	15	20*	-41	-49	NPY1 antag conf=16;NPY-Y2 antag ct=26*
C=CCn1c(O)c(C(CC)=Nc2ccc(N(C)C)cc2)c(=O)[nH]c1=O	.	.	25	-3
CCOc1cccc(C2NCc3ccccc3-n3cccc32)c1O (stereo not drawn)	1	2	-2	3
O=c1cc(CN2CC=C(c3ccccc3)CC2)c2c(ccc3ccccc32)o1	5	-7	64*	70*
CCCCOc1nc2ccccc2c(=O)n1-c1ccccc1	17*	6	-2	-14	NPY1 antag ctr=5;NPY2 antag conf=18*
C/C1=C\[C@@H](C)C/C=C/[C@H]2[C@@H]3O[C@]3(C)[C@@H](C)[C@H]3[C@H](Cc4c[nH]c5ccccc45)NC(=O)[C@]32C(=O)/C=C/C(=O)[C@@H]1O	.	40*	39*	11	NPY1 antag conf=35*;NPY-Y2 antag ct=7;NPY-Y2 pot conf=5;NPY-Y1 counter=5;NPY-Y1 ag 2=-1;CNGC inh=5;NPY-Y2 ag 2=17*
Cc1ccsc1C(=O)C1CCCN(Cc2ccccc2O)C1 (stereo not drawn)	.	10	-8	-6
COc1cccc(NP(=O)(Oc2ccccc2)Oc2ccccc2)c1	5	22*	-5	-4	NPY1 antag conf=6;NPY-Y2 antag ct=8
Cc1cccc(N2CCN(CCc3ccccc3)CC2)c1C	8	23*	-22	-14	NPY1 antag conf=5;NPY-Y2 antag ct=8
CN1CCN(c2ccc([N+](=O)[O-])cc2Cl)CC1	.	3	12	8
CCn1c(O)c(C=NCCN2CCOCC2)c(=O)[nH]c1=S	.	.	-10	-11
COc1ccc2c(c1)c(C(=O)CN1CCN(C)CC1)c(C)n2Cc1ccccc1	16	25*	-20	-111	NPY1 antag conf=8;NPY-Y2 antag ct=15
COC(=O)C1=C(N)Oc2cc(C)oc(=O)c2C12C(=O)Nc1ccccc12 (stereo not drawn)	.	1	-1	21
O=c1c2ccccc2[nH]c(=S)n1-c1ccc(Br)cc1	.	-5	32*	19	NPY-Y2 pot conf=5;NPY-Y1 counter=17;NPY-Y1 ag 2=0;CNGC inh=11;NPY-Y2 ag 2=-1
CC(C)OCCCNC(=O)c1c(N)n(CC2CCCO2)c2nc3ccccc3nc12 (stereo not drawn)	23*	25*	0	5
CCN1/C(=C\C=C\C2=[N+](CC)c3ccccc3C2(C)C)C(C)(C)c2ccccc21	+	+	-337	-434
C[C@H]1OC[C@@H](C[N+](C)(C)C)O1	6	44*	-15	-70	NPY1 antag conf=36*;NPY-Y2 antag ct=22*
Cc1c(N=Nc2c(O)n(C)c(=O)n(C)c2=O)c(=O)n(-c2ccccc2)n1C	2	2	-1	1
OC(CNC1CCCCCCC1)c1ccccc1 (stereo not drawn)	.	6	-3	-1
N#Cc1cc(F)c(N2CCNCC2)cc1Cl	2	2	-13	-18
SMILES	NPY-Y2 antag	NPY-Y1 antag	NPY2 pot ag	NPY1 pot ag	others
O=C1NC(=S)N(Cc2ccco2)C(=O)/C1=C\c1cccs1	.	-3	10	5
Fc1ccccc1CNC1CN2CCC1CC2 (stereo not drawn)	.	9	-4	11
c1ccc(CCNCc2ccccc2)cc1	0	5	-1	-1
COc1ccc2c(CN3CC=C(c4ccccc4)CC3)cc(=O)oc2c1	.	3	-9	-12
Cc1ncc(CN2CCCC(C(=O)c3ccc(C(C)(C)C)cc3)C2)s1 (stereo not drawn)	.	-3	8	-7
CN1CC=C(c2c[nH]c3ccccc23)CC1	2	36*	0	-2	NPY1 antag conf=6;NPY-Y2 antag ct=3
CCCC[N+]12CCC(CC1)C(=C(c1ccccc1)c1ccccc1)C2	23*	18	-9	-8	NPY1 antag ctr=12;NPY2 antag conf=11
O=c1[nH]c(=O)n(Cc2ccccc2Cl)c(O)c1/C=C1/C=CC=N1	.	-4	-1	1
O=C(COC(=O)c1ccc(O)cc1)Nc1ccc(Cl)cc1C(=O)c1ccccc1	19*	17	-7	-44	NPY1 antag ctr=12;NPY2 antag conf=9
CN1CCN(Cc2ccc(N)cc2)CC1	.	4	-6	0
Cc1cc(C)n(-c2ccc(NN=C(C#N)C#N)cc2)n1	.	.	42*	41	NPY-Y2 pot conf=9;NPY-Y1 counter=1;NPY-Y1 ag 2=-1;CNGC inh=5;NPY-Y2 ag 2=4
CN1C2CCC1CC(=NO)C2	.	1	1	5
Cc1cccc(OP(=O)(Oc2ccccc2)OC(c2ccccc2)C(F)(F)F)c1 (stereo not drawn)	11	13	6	-18
CN(CC1COc2ccccc2O1)c1nc(-c2cccnc2)nc2ccccc12 (stereo not drawn)	14	22*	-26	-9	NPY1 antag conf=11;NPY-Y2 antag ct=14
Clc1ccc(COC(Cn2ccnc2)c2ccc(Cl)cc2Cl)c(Cl)c1 (stereo not drawn)	16	23*	-12	-63	NPY1 antag conf=30*;NPY-Y2 antag ct=25*

Assay outcomes: PubChem, The Scripps Research Institute Molecular Screening Center
